Values joined by “and” are separate entries in the source; they are usually repeats but may differ in a detail not shown here. Equal entries are not always repeated.
System: U2OS
Experiment: Multiplex assay against U2OS
Type: toxicity, cell-based
Details: human
Procedure, shortened: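 Live cells were stained at seeding with Hoechst33342, BioTracker Green Microtubule Cytoskeleton Dye, MitoTracker Red and Annexin V Alexa Fluor 680, then imaged on a CQ1 microscope at 37°C and 5% CO2 after compound addition. CellPathfinder machine-learning gating split cells into Hoechst high-intensity objects or normal cells. Normal cells were split into healthy, pyknosed or fragmented nuclei, and pyknosed cells into mitotic or apoptotic. Tubulin, mitochondrial-mass and membrane-permeability phenotypes are per cents of healthy-nucleus cells.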

[1] = 12 h, 1 µM, compound concentration 1 uM
[2] = 12 h, 10 µM, compound concentration 10 uM
[3] = 24 h, 1 µM, compound concentration 1 uM
[4] = 24 h, 10 µM, compound concentration 10 uM
[5] = 48 h, 1 µM, compound concentration 1 uM
[6] = 48 h, 10 µM, compound concentration 10 uM

CN(C)c1ccnc2sc3c(=O)n(N4CCCCCC4)cnc3c12
Population Apoptotic (%) [1]: 81% and 87%
Population Fragmented Nuclei (%) [1]: 19% and 16%
Population Healthy Nuclei (%) [1]: 72% and 77%
Population Hoechst High Intensity Objects (%) [1]: 1%
Population Membrane Permeable-Phenotype (%) [1]: 4% and 6%
Population Mitochondria Different-Phenotype (%) [1]: 2%
Population Mitotic Cells (%) [1]: 18% and 12%
Population Normal (%) [1]: 98%
Population Pyknosed Nuclei (%) [1]: 7% and 6%
Population Tubulin-Different-Phenotype (%) [1]: 2%
Total Cell Count [1]: 284 and 132
Population Apoptotic (%) [2]: 41% and 88%
Population Fragmented Nuclei (%) [2]: 30% and 18%
Population Healthy Nuclei (%) [2]: 56% and 71%
Population Hoechst High Intensity Objects (%) [2]: 4% and 5%
Population Membrane Permeable-Phenotype (%) [2]: 30% and 23%
Population Mitochondria Different-Phenotype (%) [2]: 14% and 27%
Population Normal (%) [2]: 95% and 94%
Population Pyknosed Nuclei (%) [2]: 12% and 9%
Population Tubulin-Different-Phenotype (%) [2]: 20% and 22%
Total Cell Count [2]: 249 and 101
Population Apoptotic (%) [3]: 87% and 72%
Population Fragmented Nuclei (%) [3]: 16% and 15%
Population Healthy Nuclei (%) [3]: 72% and 76%
Population Hoechst High Intensity Objects (%) [3]: 2%
Population Membrane Permeable-Phenotype (%) [3]: 3% and 6%
Population Mitochondria Different-Phenotype (%) [3]: 3%
Population Mitotic Cells (%) [3]: 12% and 27%
Population Normal (%) [3]: 97%
Population Pyknosed Nuclei (%) [3]: 10% and 7%
Population Tubulin-Different-Phenotype (%) [3]: 1% and 4%
Total Cell Count [3]: 326 and 150
Population Apoptotic (%) [4]: 68% and 100%
Population Fragmented Nuclei (%) [4]: 28% and 11%
Population Healthy Nuclei (%) [4]: 56% and 75%
Population Hoechst High Intensity Objects (%) [4]: 4% and 3%
Population Membrane Permeable-Phenotype (%) [4]: 22% and 23%
Population Mitochondria Different-Phenotype (%) [4]: 15% and 25%
Population Normal (%) [4]: 95% and 96%
Population Pyknosed Nuclei (%) [4]: 15% and 13%
Population Tubulin-Different-Phenotype (%) [4]: 14% and 24%
Total Cell Count [4]: 260 and 108
Population Apoptotic (%) [5]: 90% and 92%
Population Fragmented Nuclei (%) [5]: 17% and 15%
Population Healthy Nuclei (%) [5]: 74% and 72%
Population Hoechst High Intensity Objects (%) [5]: 2%
Population Membrane Permeable-Phenotype (%) [5]: 4% and 5%
Population Mitochondria Different-Phenotype (%) [5]: 1% and 5%
Population Mitotic Cells (%) [5]: 9% and 7%
Population Normal (%) [5]: 97%
Population Pyknosed Nuclei (%) [5]: 8% and 11%
Population Tubulin-Different-Phenotype (%) [5]: 2%
Total Cell Count [5]: 486 and 239
Population Apoptotic (%) [6]: 68% and 72%
Population Fragmented Nuclei (%) [6]: 28% and 15%
Population Healthy Nuclei (%) [6]: 57% and 61%
Population Hoechst High Intensity Objects (%) [6]: 4% and 9%
Population Membrane Permeable-Phenotype (%) [6]: 15% and 21%
Population Mitochondria Different-Phenotype (%) [6]: 11% and 19%
Population Mitotic Cells (%) [6]: 31% and 27%
Population Normal (%) [6]: 95% and 90%
Population Pyknosed Nuclei (%) [6]: 14% and 22%
Total Cell Count [6]: 325 and 140

C[C@H](N)COC(=O)[C@@H](CCCCN)NC(=O)Cc1c(-c2ccc3ccccc3c2)[nH]c2c1ccc1ccccc12
Population Apoptotic (%) [1]: 73% and 75%
Population Fragmented Nuclei (%) [1]: 26% and 14%
Population Healthy Nuclei (%) [1]: 66% and 78%
Population Hoechst High Intensity Objects (%) [1]: 3% and 0%
Population Membrane Permeable-Phenotype (%) [1]: 6% and 4%
Population Mitochondria Different-Phenotype (%) [1]: 3% and 2%
Population Mitotic Cells (%) [1]: 26% and 25%
Population Normal (%) [1]: 96% and 99%
Population Pyknosed Nuclei (%) [1]: 6%
Population Tubulin-Different-Phenotype (%) [1]: 3% and 4%
Total Cell Count [1]: 244 and 128
Population Apoptotic (%) [2]: 78% and 50%
Population Fragmented Nuclei (%) [2]: 23% and 24%
Population Healthy Nuclei (%) [2]: 69% and 73%
Population Hoechst High Intensity Objects (%) [2]: 2% and 0%
Population Mitochondria Different-Phenotype (%) [2]: 1% and 3%
Population Mitotic Cells (%) [2]: 21% and 50%
Population Normal (%) [2]: 97% and 100%
Population Pyknosed Nuclei (%) [2]: 7% and 1%
Population Tubulin-Different-Phenotype (%) [2]: 3% and 5%
Total Cell Count [2]: 279 and 106
Population Apoptotic (%) [3]: 83% and 90%
Population Fragmented Nuclei (%) [3]: 22% and 16%
Population Healthy Nuclei (%) [3]: 68% and 77%
Population Hoechst High Intensity Objects (%) [3]: 2% and 1%
Population Membrane Permeable-Phenotype (%) [3]: 3% and 6%
Population Mitochondria Different-Phenotype (%) [3]: 1%
Population Mitotic Cells (%) [3]: 16% and 10%
Population Normal (%) [3]: 97% and 98%
Population Pyknosed Nuclei (%) [3]: 8% and 5%
Population Tubulin-Different-Phenotype (%) [3]: 2% and 3%
Total Cell Count [3]: 292 and 170
Population Apoptotic (%) [4]: 81% and 100%
Population Fragmented Nuclei (%) [4]: 19% and 17%
Population Healthy Nuclei (%) [4]: 73% and 79%
Population Hoechst High Intensity Objects (%) [4]: 2%
Population Membrane Permeable-Phenotype (%) [4]: 5% and 11%
Population Mitochondria Different-Phenotype (%) [4]: 1% and 3%
Population Mitotic Cells (%) [4]: 18% and 0%
Population Normal (%) [4]: 97%
Population Pyknosed Nuclei (%) [4]: 6% and 2%
Population Tubulin-Different-Phenotype (%) [4]: 2% and 6%
Total Cell Count [4]: 337 and 142
Population Apoptotic (%) [5]: 79% and 73%
Population Fragmented Nuclei (%) [5]: 16% and 17%
Population Healthy Nuclei (%) [5]: 78% and 73%
Population Hoechst High Intensity Objects (%) [5]: 1% and 2%
Population Membrane Permeable-Phenotype (%) [5]: 2% and 3%
Population Mitochondria Different-Phenotype (%) [5]: 2% and 4%
Population Mitotic Cells (%) [5]: 20% and 26%
Population Normal (%) [5]: 98% and 97%
Population Pyknosed Nuclei (%) [5]: 5% and 8%
Population Tubulin-Different-Phenotype (%) [5]: 2% and 1%
Total Cell Count [5]: 440 and 231
Population Apoptotic (%) [6]: 90%
Population Fragmented Nuclei (%) [6]: 14% and 16%
Population Healthy Nuclei (%) [6]: 74% and 77%
Population Hoechst High Intensity Objects (%) [6]: 4%
Population Membrane Permeable-Phenotype (%) [6]: 6% and 16%
Population Mitochondria Different-Phenotype (%) [6]: 1% and 2%
Population Mitotic Cells (%) [6]: 9% and 10%
Population Normal (%) [6]: 95%
Population Pyknosed Nuclei (%) [6]: 10% and 5%
Population Tubulin-Different-Phenotype (%) [6]: 2% and 6%
Total Cell Count [6]: 505 and 184

Clc1ccccc1C(c1ccccc1)(c1ccccc1)n1cccn1
Population Apoptotic (%) [1]: 52.94% and 50%
Population Fragmented Nuclei (%) [1]: 0.85% and 6.19%
Population Healthy Nuclei (%) [1]: 94.3% and 76.11%
Population Hoechst High Intensity Objects (%) [1]: 0%
Population Membrane Permeable-Phenotype (%) [1]: 0.91% and 5.81%
Population Mitochondria Different-Phenotype (%) [1]: 0.6% and 8.14%
Population Mitotic Cells (%) [1]: 47.06% and 50%
Population Normal (%) [1]: 100%
Population Tubulin-Different-Phenotype (%) [1]: 1.51% and 2.33%
Population Apoptotic (%) [2]: 36% and 44%
Population Fragmented Nuclei (%) [2]: 1.64% and 4.81%
Population Healthy Nuclei (%) [2]: 84.7% and 71.15%
Population Hoechst High Intensity Objects (%) [2]: 0%
Population Membrane Permeable-Phenotype (%) [2]: 2.58% and 8.11%
Population Mitotic Cells (%) [2]: 64% and 56%
Population Normal (%) [2]: 100%
Population Pyknosed Nuclei (%) [2]: 13.66% and 24.04%
Population Tubulin-Different-Phenotype (%) [2]: 4.19% and 5.41%
Population Apoptotic (%) [3]: 37.5% and 52.38%
Population Fragmented Nuclei (%) [3]: 0.42% and 4.86%
Population Healthy Nuclei (%) [3]: 89.47% and 80.56%
Population Hoechst High Intensity Objects (%) [3]: 0%
Population Membrane Permeable-Phenotype (%) [3]: 0.71% and 2.59%
Population Mitochondria Different-Phenotype (%) [3]: 0% and 6.9%
Population Mitotic Cells (%) [3]: 62.5% and 47.62%
Population Normal (%) [3]: 100%
Population Pyknosed Nuclei (%) [3]: 10.11% and 14.58%
Population Tubulin-Different-Phenotype (%) [3]: 0.71% and 0%
Population Apoptotic (%) [4]: 45.33% and 34.38%
Population Fragmented Nuclei (%) [4]: 1.25% and 0.79%
Population Healthy Nuclei (%) [4]: 83.12% and 73.81%
Population Hoechst High Intensity Objects (%) [4]: 0%
Population Membrane Permeable-Phenotype (%) [4]: 0.75% and 4.3%
Population Mitotic Cells (%) [4]: 54.67% and 65.62%
Population Normal (%) [4]: 100%
Population Pyknosed Nuclei (%) [4]: 15.62% and 25.4%
Population Tubulin-Different-Phenotype (%) [4]: 2.51% and 2.15%
Population Apoptotic (%) [5]: 43.33% and 70%
Population Fragmented Nuclei (%) [5]: 3.58% and 1.82%
Population Healthy Nuclei (%) [5]: 89.7% and 89.09%
Population Hoechst High Intensity Objects (%) [5]: 0%
Population Membrane Permeable-Phenotype (%) [5]: 0.75% and 3.57%
Population Mitochondria Different-Phenotype (%) [5]: 0.12% and 4.08%
Population Mitotic Cells (%) [5]: 56.67% and 30%
Population Normal (%) [5]: 100%
Population Pyknosed Nuclei (%) [5]: 6.72% and 9.09%
Population Tubulin-Different-Phenotype (%) [5]: 1.25% and 2.04%
Population Apoptotic (%) [6]: 51.65% and 41.67%
Population Fragmented Nuclei (%) [6]: 2.12% and 0.6%
Population Healthy Nuclei (%) [6]: 85.85% and 77.71%
Population Hoechst High Intensity Objects (%) [6]: 0%
Population Membrane Permeable-Phenotype (%) [6]: 1.54% and 5.43%
Population Mitochondria Different-Phenotype (%) [6]: 1.08% and 10.08%
Population Mitotic Cells (%) [6]: 48.35% and 58.33%
Population Normal (%) [6]: 100%
Population Pyknosed Nuclei (%) [6]: 12.04% and 21.69%
Population Tubulin-Different-Phenotype (%) [6]: 3.08% and 5.43%

From ChEMBL document CHEMBL5724801, “EUbOPEN Chemogenomics Library - Multiplex” (2024)
